Consider 27 compounds from ChEMBL document CHEMBL3804810, “A structural insight into the P1S1 binding mode of diaminoethylphosphonic and phosphinic acids, selective inhibitors of alanine aminopeptidases” (Eur J Med Chem, 2016).

As usually defined, the Ki is the equilibrium dissociation constant of an inhibitor or competing ligand from its target.

Test [1] concerns the target T1, Cytosol aminopeptidase (Sus scrofa, UniProt P28839).
T1 sequence (P28839 whole entry): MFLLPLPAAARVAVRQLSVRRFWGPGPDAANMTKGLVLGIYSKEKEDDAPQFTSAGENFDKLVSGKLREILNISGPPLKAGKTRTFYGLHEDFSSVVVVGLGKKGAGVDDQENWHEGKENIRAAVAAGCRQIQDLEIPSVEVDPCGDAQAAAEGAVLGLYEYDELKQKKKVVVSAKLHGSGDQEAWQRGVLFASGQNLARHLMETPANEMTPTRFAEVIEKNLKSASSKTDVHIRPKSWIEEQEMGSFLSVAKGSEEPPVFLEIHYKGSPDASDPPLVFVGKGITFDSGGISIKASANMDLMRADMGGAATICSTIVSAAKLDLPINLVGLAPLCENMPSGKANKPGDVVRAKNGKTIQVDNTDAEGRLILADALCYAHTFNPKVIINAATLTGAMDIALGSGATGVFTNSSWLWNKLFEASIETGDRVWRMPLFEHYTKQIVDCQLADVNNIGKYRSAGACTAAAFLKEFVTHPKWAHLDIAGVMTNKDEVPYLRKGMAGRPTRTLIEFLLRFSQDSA
Briefly: Inhibition of porcine kidney leucine aminopeptidase M17 using Leu-AMC as substrate preincubated for 30 to 60 mins followed by substrate addition measured for 15 mins by spectrofluorimetric analysis. In a few lines: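 Inhibitor concentrations were tested up to 800 μM against the porcine kidney enzyme. Values are reported as inhibition constants (Ki).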

Test [2] is described as follows: Inhibition of recombinant Neisseria meningitidis N-terminal His6-tagged alanyl aminopeptidase M1 expressed in Escherichia coli BL21 cells using Ala-AMC as substrate preincubated for 30 to 60 mins followed by substrate addition measured for 15 mins by spectrofluorimetric analysis.
The target in test [3] is T1, Cytosol aminopeptidase. Nature of the test: Inhibition of porcine kidney leucine aminopeptidase M17 using L-leucine p-nitro-anilide as substrate by spectrophotometric analysis.
The target in test [4] is T2, Cytosol aminopeptidase (Sus scrofa) (UniProt P28839).
T2 sequence (whole entry): T1 sequence (P28839 whole entry)
Briefly: Inhibition of porcine kidney leucine aminopeptidase M17 using Leu-AMC as substrate up to 0.8 mM preincubated for 30 to 60 mins followed by substrate addition measured for 15 mins by spectrofluorimetric analysis.

SMILES strings stand for the structures. Activity calls are given as the source filed them. No cut-off for these calls is given here.

`NC(CNC1CCCCCC1)P(=O)(O)O` (stereo not drawn) came in with an inhibitory constant (Ki) in test [1] of 20.8 µM.
For the compound `NCC(N)P(=O)(O)O` (stereo not drawn), the Ki in test [2] came out at 0.589 µM.
`COc1ccc(CCNCC(N)P(=O)(O)O)cc1` (stereo not drawn) returned a Ki in test [1] of 19.5 µM.
In the case of `NC(CN1CCCCC1)P(=O)(O)O` (stereo not drawn), the Ki in test [3] was 1410 µM.
In the case of `NC(CN1CCOCC1)P(=O)(O)O` (stereo not drawn), the inhibition entry in test [4] was “inactive”.
Regarding `CN(C)CCNCC(N)P(=O)(O)O` (stereo not drawn), the figures for the Ki in test [1] and in test [2] were 72.6 µM and 26 µM, respectively.
Regarding `NC(CCC1CCCCC1)P(=O)(O)O` (stereo not drawn), the affinity in test [1] corresponds to a Ki of 0.21 µM.
The same measure, in the same setting: the same measure for `NC(CNCCN1CCNCC1)P(=O)(O)O` (stereo not drawn): 55.8 µM.
Take `NC(CNCC1CCCO1)P(=O)(O)O` (stereo not drawn): affinity in test [1] was put at a Ki of 69.1 µM.
The compound `COc1ccc(CCNCC(N)P(=O)(O)CC(Cc2ccccc2)C(=O)O)cc1` (stereo not drawn) displayed an inhibition constant (Ki) in test [1] of 21.1 µM.
Take `NC(CNCC1CCNCC1)P(=O)(O)O` (stereo not drawn): the affinity in test [1] corresponds to a Ki of 68.4 µM.
Consider `CNCC(N)P(=O)(O)O` (stereo not drawn), for which the inhibition constant (Ki) in test [2] was determined as 29.6 µM.
In the case of `COc1ccc(CNCC(N)P(=O)(O)O)cc1` (stereo not drawn), in test [1], the Ki was 26.2 µM.
Consider `CCCCCCNCC(N)P(=O)(O)O` (stereo not drawn), for which, in test [1], the affinity, expressed as Ki, was 119 µM.
Take `CC(NCC(N)P(=O)(O)O)c1ccccc1` (stereo not drawn): the Ki in test [3] was determined as 600 µM.
`CC(C)CNCC(N)P(=O)(O)CC(Cc1ccccc1)C(=O)O` (stereo not drawn) registered a Ki in test [1] of 15.2 µM.
The compound `NCC(N)P(=O)(O)CC(Cc1ccccc1)C(=O)O` (stereo not drawn) gave a Ki in test [1] of 64.4 µM.
Turning to `NCCNCC(N)P(=O)(O)O` (stereo not drawn), the Ki in test [1] was 289 µM.
Consider `Nc1ccc(CNCC(N)P(=O)(O)O)cc1` (stereo not drawn), for which the affinity in test [1] corresponds to a Ki of 7.02 µM.
`CC(C)(C)c1ccc(CNCC(N)P(=O)(O)O)cc1` (stereo not drawn) showed a Ki in test [1] of 71.1 µM.
The same measure, in the same setting: the same measure for `NC1CCCCC1NCC(N)P(=O)(O)O` (stereo not drawn): 240 µM.
Turning to `CCCNCC(N)P(=O)(O)CC(Cc1ccccc1)C(=O)O` (stereo not drawn), the Ki in test [1] was found to be 21 µM.
`NCc1ccc(CNCC(N)P(=O)(O)O)cc1` (stereo not drawn) came in with a Ki in test [1] of 26.5 µM.
In test [1], `NC(CNC1CCCCC1)P(=O)(O)CC(Cc1ccccc1)C(=O)O` (stereo not drawn) came in with an inhibition constant (Ki) of 28.3 µM.
For `NC(CNC1CCCCCC1)P(=O)(O)CC(Cc1ccccc1)C(=O)O` (stereo not drawn), the affinity in test [1], expressed as Ki, was 23.8 µM.
In test [3], `NC(CNCc1ccccc1)P(=O)(O)O` (stereo not drawn) yielded a Ki of 350 µM.
In the case of `NC(CNCCc1ccccc1)P(=O)(O)O` (stereo not drawn), affinity in test [1] was put at a Ki of 108 µM.
